Data set [1] can be described thus: Solubility of the compound in organic solvent. In kind it is physicochemical.
Data set [2] is described as follows: Aqueous solubility of the compound. In kind it is physicochemical. Particulars: buffer.
Data set [3] in a line: Cytotoxicity against human GM00637 cells assessed as reduction in mean cell viability after 72 hrs by MTT assay. The settings on record: GM00637, 72 h. In kind it is cell-based. The method, boiled down:
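SV40-transformed normal skin fibroblasts (GM00637) in MEM Eagle–Earle BSS with 15% heat-inactivated FBS, 2 mM L-glutamine, 2× amino acids and vitamins. Seeded at 10,000 cells/well and left 24 h to adhere. Ethanol-delivered compound (1% final) for 72 h at 37 °C, 5% CO₂. MTT formazan in DMSO read at 550/690 nm. Viability relative to vehicle; IC₅₀ by nonlinear regression.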

The structures appear in SMILES notation.

The values below come from ChEMBL document CHEMBL2021842, “COMPARE analysis of the toxicity of an iminoquinone derivative of the imidazo[5,4-f]benzimidazoles with NAD(P)H:quinone oxidoreductase 1 (NQO1) activity and computational docking of quinones as NQO1 substrates” (Bioorg Med Chem, 2012).

For `O=C1c2nc3n(c2C(=O)c2nc4n(c21)CCC4)CCC3`, the solubility entry in data set [1] and in data set [2] was “Insoluble” throughout. In general, IC50 refers to the concentration at which inhibition is half-maximal. For `CO[C@@]12[C@H](COC(N)=O)C3=C(C(=O)C(C)=C(N)C3=O)N1C[C@@H]1N[C@@H]12` [MITOMYCIN], the IC50 in data set [3] came to 460 nM.
